# ChEMBL document CHEMBL1122853, “New bicyclic antidepressant agent. Synthesis and activity of napactadine and related compounds” (J Med Chem, 1985)
# Active and inactive are the calls of the source. The calls are words filed in the database; no cut-off is given here.
# Legend:
# [1] = Lethal dose in mouse i.p.; assay type: toxicity, organism-based; conditions: in vivo, ip
# Outline: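 Male Swiss-Webster albino mice, 20-24 g, in groups of five. Each group received one dose ip in saline (prepared 30 min before injection) at 10 mL/kg. Mice were held singly for about 5 h, then housed together with food and water. Deaths were counted at 1 and 24 h. LD50 by Litchfield-Wilcoxon.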
# [2] = Therapeutic index administered perorally in mouse; assay type: organism-based; conditions: in vivo, po, read-out: Therapeutic index
# Outline: (§1)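 Index from mouse LD50 over reserpine-ptosis ED50 by the same route. […] Deaths recorded at 1 and 24 h; Litchfield-Wilcoxon calculation.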
# Mus musculus [3] = experiment: Effective dose required to prevent reserpine ptosis in mice, administered orally (po); assay type: functional
# Outline: (§2)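 Male Swiss-Webster or Harlan ICR mice, five per dose. Drug in saline given po or ip per line. Reserpine 2.5 mg/kg ip 30 min later. Complete absence of ptosis at 45 min after reserpine scored as positive. ED50 by Litchfield-Wilcoxon or Horn method, with 95% confidence intervals.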
# Mus musculus [4] = experiment: Effective dose required to prevent reserpine ptosis in mice, administered intraperitoneally; assay type: functional; conditions: ip; outline: as §2
# [5] = Therapeutic index administered intraperitoneally in mouse; assay type: organism-based; conditions: in vivo, ip, read-out: Therapeutic index; outline: as §1
# Mus musculus [6] = experiment: (§3) Effective dose required to potentiate yohimbine hydrochloride induced lethality in mice, administered intraperitoneally; assay type: functional; conditions: ip
# Outline: (§4)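 Male Swiss-Webster or Swiss ND/4 mice, 20-24 g, randomized into groups of 10 and housed five per cage. Test drug in saline given ip, with a saline control group. Yohimbine hydrochloride 20 mg/kg sc was given 30 min later, and mice were then reaggregated.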
# [7] = Lethal dose in mouse p.o.; assay type: toxicity, organism-based; conditions: in vivo, po
# Mus musculus [8] = experiment: Effective dose required to prevent reserpine ptosis in mice, administered (po)orally; assay type: functional; outline: as §2
# Mus musculus [9] = experiment: Effective dose required to prevent reserpine ptosis in mice, administered orally(po); NA=Not active at 100 mg/kg; assay type: functional, organism-based; design: dose 100 mg/kg; outline: as §2
# Mus musculus [10] = experiment: Effective dose required to prevent reserpine ptosis in mice, administered orally; NA=Not active at 100 mg/kg; assay type: functional, organism-based; design: dose 100 mg/kg; outline: as §2
# Mus musculus [11] = experiment: Effective dose required to prevent reserpine ptosis in mice, administered orally; assay type: functional; conditions: po; outline: as §2
# Mus musculus [12] = experiment: Effective dose required to prevent reserpine ptosis in mice administered intraperitoneally; NA=Not active; assay type: functional, organism-based; outline: as §2
# Mus musculus [13] = experiment: Effective dose required to prevent reserpine ptosis in mice administered intraperitoneally; assay type: functional; conditions: ip; outline: as §2
# Mus musculus [14] = experiment: Effective dose required to prevent reserpine ptosis in mice, administered orally(po); assay type: functional; outline: as §2
# Mus musculus [15] = experiment: Effective dose required to prevent reserpine ptosis in mice, administered intraperitoneally.; assay type: functional, organism-based; outline: as §2
# Mus musculus [16] = experiment: Effective dose required to prevent reserpine ptosis in mice, administered intraperitoneally; NA=Not active at 46 mg/Kg; assay type: functional, organism-based; outline: as §2
# Mus musculus [17] = experiment: Effective dose required to prevent reserpine ptosis in mice, administered intraperitoneally; NA=Not active at 100 mg/kg; assay type: functional, organism-based; design: dose 100 mg/kg; outline: as §2
# Mus musculus [18] = experiment: Effective dose against yohimbine hydrochloride induced lethality in mice, administered intraperitoneally; assay type: functional; conditions: ip; outline: as §4
# Mus musculus [19] = experiment: Electrical shock aggression was evaluated in mice, administered intraperitoneally; assay type: functional; conditions: ip
# Outline: (§5)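 Pairs of mice placed under an inverted 1000 cm3 beaker and shocked through the floor grid (3 mA, 3 Hz) for 2 min. Drug given ip 30 min before testing; scored all-or-none against a saline group. Fighting counted as inhibited when mean attacks fell 1.5 SD below the vehicle mean.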
# Mus musculus [20] = experiment: Effective dose required to prevent reserpine ptosis in mice administered po; assay type: functional; outline: as §2
# Mus musculus [21] = experiment: as §3; assay type: organism-based; conditions: in vivo, ip; outline: as §4
# Mus musculus [22] = experiment: Effective dose required to potentiate yohimbine hydrochloride induced lethality in mice, administered intraperitoneally; NA=Not active; assay type: functional, organism-based
# Outline: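 Male Swiss-Webster or Swiss ND/4 mice, 20-24 g, randomized into groups of 10 and aggregated five per cage. Test drug in saline given ip, with a saline control group. Yohimbine HCl (20 mg/kg, sc) injected 30 min later, then mice reaggregated.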
# Mus musculus [23] = experiment: Effective dose required to prevent reserpine ptosis in mice, administered po; NA=Not active; assay type: functional, organism-based; outline: as §2
# Mus musculus [24] = experiment: Electrical shock aggression was evaluated in mice, administered intraperitoneally; NA means no aggression blockade at 46.4 mg/kg; assay type: functional, organism-based; design: dose 46.4 mg/kg; outline: as §5
# Mus musculus [25] = experiment: Effective dose required to prevent reserpine ptosis in mice administered orally; assay type: functional; conditions: po; outline: as §2
structure (smiles),measurement,setting,value
C/N=C(\NC)c1ccc(Cl)cc1.Cl,LD50,[1],108 mg/kg
same,selectivity ratio,[2],32
same,ED50,Mus musculus [3],6.2 mg/kg
same,ED50,Mus musculus [4],6.8 mg/kg
same,selectivity ratio,[5],16
same,ED50,Mus musculus [6],6 mg/kg
same,LD50,[7],200 mg/kg
Cl.N=C(Cc1ccc2ccccc2c1)N1CCOCC1,ED50,Mus musculus [8],17.1 mg/kg
COc1ccc(CC/N=C(/N)Cc2ccc3ccccc3c2)cc1OC,ED50,Mus musculus [9],inactive
Cc1ccc(C/N=C(/N)Cc2ccc3ccccc3c2)c(C)c1,ED50,Mus musculus [10],inactive
Cl.N=C(Cc1ccc2ccccc2c1Cl)N1CCC(Cc2ccccc2)CC1,ED50,Mus musculus [11],19.6 mg/kg
C/N=C(/Cc1ccc2ccccc2c1O)NC.Cl,ED50,Mus musculus [8],26.1 mg/kg
CCC/N=C(/COc1ccccc1)NCCC,ED50,Mus musculus [12],inactive
C/N=C(/COc1ccccc1)NC.Cl,ED50,Mus musculus [6],2.2 mg/kg
same,ED50,Mus musculus [13],1.1 mg/kg
C/N=C(/Cc1ccc2cc(O)ccc2c1)NC.Cl,ED50,Mus musculus [8],23.7 mg/kg
CC/N=C(/COc1ccc(Cl)c(Cl)c1)NCC.Cl,ED50,Mus musculus [4],3.3 mg/kg
same,ED50,Mus musculus [6],3.5 mg/kg
Cl.N=C(Cc1ccc2ccccc2c1Cl)N1CCN(c2ccccc2)CC1,ED50,Mus musculus [14],16.2 mg/kg
CC/N=C(/Cc1cccc(C)c1)NCC,ED50,Mus musculus [15],inactive
N=C(Cc1ccc2ccccc2c1)N1CCN(c2ccccc2)CC1,ED50,Mus musculus [9],inactive
CCC(=O)C1(c2ccccc2)CCN(C(=N)Cc2ccc3ccccc3c2)CC1,ED50,Mus musculus [9],inactive
CC/N=C(/Cc1cc(Cl)c(Cl)cc1Cl)NCC,ED50,Mus musculus [16],inactive
CC(C)/N=C(/Cc1ccc2ccccc2c1)NC(C)C,ED50,Mus musculus [17],inactive
same,ED50,Mus musculus [10],inactive
Cl.Cl.N=C(Cc1ccc2ccccc2c1)NCCN1CCOCC1,ED50,Mus musculus [8],14.7 mg/kg
C/N=C(\NC)C(c1ccc(Cl)cc1)c1ccc(Cl)cc1.Cl,ED50,Mus musculus [18],27.2 mg/kg
same,ED50,Mus musculus [4],2.4 mg/kg
CC/N=C(/Cc1ccc2ccccc2c1Cl)NCC.Cl,ED50,Mus musculus [17],inactive
same,ED50,Mus musculus [11],41 mg/kg
same,ED50,Mus musculus [18],41 mg/kg
C/N=C(/Cc1ccc(Cl)cc1)NC.Cl,LD50,[1],69.4 mg/kg
same,selectivity ratio,[2],127
same,ED50,Mus musculus [19],43 mg/kg
same,ED50,Mus musculus [20],3.4 mg/kg
same,ED50,Mus musculus [21],15 mg/kg
same,ED50,Mus musculus [4],2.3 mg/kg
same,selectivity ratio,[5],30
same,LD50,[7],430 mg/kg
C/N=C(/Cc1ccc(C)cc1)NC,ED50,Mus musculus [15],inactive
C/N=C(/Cc1ccc2ccccc2c1)NC.Cl [NAPACTADINE HYDROCHLORIDE],LD50,[1],68.1 mg/kg
same,selectivity ratio,[2],34
same,ED50,Mus musculus [19],12.6 mg/kg
same,ED50,Mus musculus [14],17.1 mg/kg
same,ED50,Mus musculus [4],12.6 mg/kg
same,selectivity ratio,[5],5
same,ED50,Mus musculus [6],0.8 mg/kg
same,LD50,[7],584 mg/kg
CC(C)/N=C(/N)Cc1ccc2ccccc2c1,ED50,Mus musculus [9],inactive
CN(CCO)C(=N)Cc1ccc2ccccc2c1.Cl,ED50,Mus musculus [8],19.6 mg/kg
C/N=C(/COc1ccc(Cl)cc1Cl)NC.Cl,ED50,Mus musculus [4],7.5 mg/kg
CNC(=N)Cc1ccc2ccccc2c1.Cc1ccc(S(=O)(=O)O)cc1.Cl,ED50,Mus musculus [14],22.5 mg/kg
C/N=C(/Cc1ccc2cc(OC)ccc2c1)NC.Cl,ED50,Mus musculus [22],inactive
same,ED50,Mus musculus [11],23.7 mg/kg
same,ED50,Mus musculus [4],19 mg/kg
C/N=C(/Cc1cc2ccccc2cc1C)NC,ED50,Mus musculus [15],inactive
same,ED50,Mus musculus [23],inactive
Cl.N=C(Cc1ccc2ccccc2c1)N1CCCC1,ED50,Mus musculus [8],11 mg/kg
COc1ccccc1N1CCN(C(=N)Cc2ccc3ccccc3c2)CC1,ED50,Mus musculus [9],inactive
Cl.N=C(Cc1ccc2ccccc2c1)N1CCC(O)(Cc2ccccc2)CC1,ED50,Mus musculus [14],22.5 mg/kg
CC/N=C(/Cc1ccc(Cl)c(Cl)c1)NCC.Cl,LD50,[1],31.6 mg/kg
same,selectivity ratio,[2],7
same,ED50,Mus musculus [24],inactive
same,ED50,Mus musculus [8],12.6 mg/kg
same,ED50,Mus musculus [4],9.3 mg/kg
same,selectivity ratio,[5],3
same,ED50,Mus musculus [6],6 mg/kg
same,LD50,[7],90 mg/kg
CC/N=C(/Cc1cccc(C(F)(F)F)c1)NCC.Cl,ED50,Mus musculus [4],5.1 mg/kg
same,ED50,Mus musculus [6],12.8 mg/kg
Cl.N=C(Cc1ccc2ccccc2c1)N1CCCCCC1,ED50,Mus musculus [25],11 mg/kg
